Data from ChEMBL document CHEMBL1649289, “Paradoxical growth of Candida dubliniensis does not preclude in vivo response to echinocandin therapy” (2009).
In brackets after ≈: the same amount, converted by molar mass. Starred links: 1 amine or outer side, 2 acyl side, 3 side chain; linkers in the order of their positions; H or OH if unused. Positions of bridges follow the written chain, without caps; N, C: chain ends. Non-standard residues stand in square brackets, D forms with d. Residues, ends and D or L forms follow the SMILES beside them. *: point of attachment. pTerphenylCO(4''-OnC5H11) = CCCCCOc1ccc(-c2ccc(-c3ccc(C(=O)*)cc3)cc2)cc1; Orn(4R-OH,5R-OH) = O=C([C@H](C[C@@H](O)[C@@H](O)N[*:3])N[*:1])[*:2]; hTyr(3S-OH,4S-OH) = N[C@H](C(=O)O)[C@H](O)[C@@H](O)c1ccc(O)cc1; Pro(3S-OH,4S-Me) = C[C@H]1CN[C@H](C(=O)O)[C@H]1O; Hyp = O=C(O)[C@@H]1C[C@@H](O)CN1

Experiments:
Type in all cases: functional
[1] = system: Candida dubliniensis; test: Antifungal activity against Candida dubliniensis 10035 after 48 hrs; conditions: Candida dubliniensis, 10035, 48 h
Summary of the method: (§1)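 CLSI M27-A3 broth microdilution. Yeast inoculum was adjusted with a hemocytometer. MIC was read at 24 h or 48 h as the lowest concentration giving 50% growth inhibition.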

[2] = system: Candida dubliniensis; test: Antifungal activity against Candida dubliniensis 9456 assessed as compound concentration at which paradoxical growth of observed after 48 hrs
Summary of the method: (§2)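 Broth dilution susceptibility testing of yeasts per CLSI reference method M27-A3, with inocula adjusted by hemocytometer count. Wells were read at 24 and 48 h. The paradoxical growth range is the span of drug concentrations (μg/ml) over which growth reappeared above the inhibitory concentration. Where growth occurred across the entire concentration range (trailing), no range was determined.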

[3] = system: Candida dubliniensis; test: Antifungal activity against Candida dubliniensis 10035 after 24 hrs; conditions: Candida dubliniensis, 10035, 24 h; summary of the method: as §1
[4] = system: Candida dubliniensis; test: Antifungal activity against Candida dubliniensis 10034 after 24 hrs; conditions: Candida dubliniensis, 10034, 24 h; summary of the method: as §1
[5] = system: Candida dubliniensis; test: Antifungal activity against Candida dubliniensis 9453 assessed as compound concentration at which paradoxical growth of observed after 48 hrs; summary of the method: as §2
[6] = system: Candida dubliniensis; test: Antifungal activity against Candida dubliniensis 9453 after 48 hrs; conditions: Candida dubliniensis, 9453, 48 h; summary of the method: as §1
[7] = system: Candida dubliniensis; test: Antifungal activity against Candida dubliniensis 9453 after 24 hrs; conditions: Candida dubliniensis, 9453, 24 h; summary of the method: as §1
[8] = system: Candida dubliniensis; test: Antifungal activity against Candida dubliniensis 10033 by hemocytometry
Summary of the method: (§3)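 Minimal fungicidal concentration from the broth dilution test, defined as the lowest drug level giving ≥99.9% reduction in CFU/ml. Inocula were adjusted by hemocytometer.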

[9] = system: Candida dubliniensis; test: Antifungal activity against Candida dubliniensis FMR 10032 infected in OF1 mouse assessed as fungal count in spleen at 10 mg/kg/day, iv […]
Summary of the method: (§4)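 Immunocompetent male OF1 mice, 10 per group, were challenged i.v. with 1.5 × 10^7 CFU. Drug was given i.v. once daily at 1 or 10 mg/kg for 3 days, starting 24 h post-challenge; controls were untreated. Mice were killed 1 day after the last dose. Kidneys and spleen were homogenized in saline, serial 10-fold dilutions were plated on Sabouraud agar at 35°C for 3 days, and mean log10 CFU was reported.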

[10] = system: Candida dubliniensis; test: Antifungal activity against Candida dubliniensis FMR 10032 infected in immunosuppressed OF1 mouse assessed as fungal count in spleen at 1 mg/kg/day, iv […]
Summary of the method: (§5)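 Male OF1 mice, 10 per group, were immunosuppressed on infection day with cyclophosphamide 200 mg/kg i.p. plus 5-fluorouracil 150 mg/kg i.v., then challenged i.v. with 1.5 × 10^5 CFU. Drug was given at 1 mg/kg i.v. once daily for 5 days, starting 24 h after challenge. One day after treatment ended, kidney and spleen homogenates were plated in 10-fold dilutions on Sabouraud agar (35°C, 3 days) and mean log10 CFU was reported.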

[11] = system: Candida dubliniensis; test: Antifungal activity against Candida dubliniensis 9456 after 24 hrs; conditions: Candida dubliniensis, 9456, 24 h; summary of the method: as §1
[12] = system: Candida dubliniensis; test: Antifungal activity against Candida dubliniensis FMR 10032 infected in OF1 mouse assessed as fungal count in spleen at 1 mg/kg/day, iv […]; summary of the method: as §4
[13] = system: Candida dubliniensis; test: Antifungal activity against Candida dubliniensis FMR 10032 infected in OF1 mouse assessed as fungal count in kidney at 1 mg/kg/day, iv […]; summary of the method: as §4
[14] = system: Candida dubliniensis; test: Antifungal activity against Candida dubliniensis 10034 after 48 hrs; conditions: Candida dubliniensis, 10034, 48 h; summary of the method: as §1
[15] = system: Candida dubliniensis; test: Antifungal activity against Candida dubliniensis FMR 10032 infected in immunosuppressed OF1 mouse assessed as fungal count in kidney at 1 mg/kg/day, iv […]; summary of the method: as §5
[16] = system: Candida dubliniensis; test: Antifungal activity against Candida dubliniensis 9453 by hemocytometry; summary of the method: as §3
[17] = system: Candida dubliniensis; test: Antifungal activity against Candida dubliniensis 10032 after 24 hrs; conditions: Candida dubliniensis, 10032, 24 h; summary of the method: as §1
[18] = system: Candida dubliniensis; test: Antifungal activity against Candida dubliniensis 10033 after 24 hrs; conditions: Candida dubliniensis, 10033, 24 h; summary of the method: as §1
[19] = system: Candida dubliniensis; test: Antifungal activity against Candida dubliniensis FMR 10034 infected in immunosuppressed OF1 mouse assessed as fungal count in kidney at 1 mg/kg/day, iv […]; summary of the method: as §5
[20] = system: Candida dubliniensis; test: Antifungal activity against Candida dubliniensis 10034 by hemocytometry; summary of the method: as §3
[21] = system: Candida dubliniensis; test: Antifungal activity against Candida dubliniensis 10032 by hemocytometry; summary of the method: as §3
[22] = system: Candida dubliniensis; test: Antifungal activity against Candida dubliniensis 9456 after 48 hrs; conditions: Candida dubliniensis, 9456, 48 h; summary of the method: as §1
[23] = system: Candida dubliniensis; test: Antifungal activity against Candida dubliniensis 10034 assessed as compound concentration at which paradoxical growth of observed after 48 hrs
Summary of the method: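 In the same broth dilution (CLSI M27-A3) tests, read at 24 or 48 h, this is the range of drug concentrations over which paradoxical growth appeared. It was not set when growth occurred across the whole tested range (trailing).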

[24] = system: Candida dubliniensis; test: Antifungal activity against Candida dubliniensis FMR 10032 infected in OF1 mouse assessed as fungal count in kidney at 10 mg/kg/day, iv […]; summary of the method: as §4
[25] = system: Candida dubliniensis; test: Antifungal activity against Candida dubliniensis FMR 10034 infected in OF1 mouse assessed as fungal count in spleen at 1 mg/kg/day, iv […]; summary of the method: as §4
[26] = system: Candida dubliniensis; test: Antifungal activity against Candida dubliniensis 10033 after 48 hrs; conditions: Candida dubliniensis, 10033, 48 h; summary of the method: as §1
[27] = system: Candida dubliniensis; test: Antifungal activity against Candida dubliniensis FMR 10034 infected in OF1 mouse assessed as fungal count in kidney at 1 mg/kg/day, iv […]; summary of the method: as §4
[28] = system: Candida dubliniensis; test: Antifungal activity against Candida dubliniensis 9456 by hemocytometry; summary of the method: as §3
[29] = system: Candida dubliniensis; test: Antifungal activity against Candida dubliniensis 10031 after 24 hrs; conditions: Candida dubliniensis, 10031, 24 h; summary of the method: as §1
[30] = system: Candida dubliniensis; test: Antifungal activity against Candida dubliniensis FMR 10034 infected in OF1 mouse assessed as fungal count in kidney at 10 mg/kg/day, iv […]; summary of the method: as §4
[31] = system: Candida dubliniensis; test: Antifungal activity against Candida dubliniensis 10033 assessed as compound concentration at which paradoxical growth of observed after 48 hrs; summary of the method: as §2
[32] = system: Candida dubliniensis; test: Antifungal activity against Candida dubliniensis 10031 after 48 hrs; conditions: Candida dubliniensis, 10031, 48 h; summary of the method: as §1
[33] = system: Candida dubliniensis; test: Antifungal activity against Candida dubliniensis FMR 10034 infected in OF1 mouse assessed as fungal count in spleen at 10 mg/kg/day, iv […]; summary of the method: as §4
[34] = system: Candida dubliniensis; test: Antifungal activity against Candida dubliniensis FMR 10034 infected in immunosuppressed OF1 mouse assessed as fungal count in spleen at 1 mg/kg/day, iv […]; summary of the method: as §5
[35] = system: Candida dubliniensis; test: Antifungal activity against Candida dubliniensis 10031 by hemocytometry; summary of the method: as §3
[36] = system: Candida dubliniensis; test: Antifungal activity against Candida dubliniensis 10032 after 48 hrs; conditions: Candida dubliniensis, 10032, 48 h; summary of the method: as §1

**Q.** Which MIC50 [1] does the source give for `CCCCCOc1ccc(-c2ccc(-c3ccc(C(=O)N[C@H]4C[C@@H](O)[C@@H](O)NC(=O)[C@@H]5[C@@H](O)[C@@H](C)CN5C(=O)[C@H]([C@@H](C)O)NC(=O)[C@H]([C@H](O)[C@@H](O)c5ccc(O)cc5)NC(=O)[C@@H]5C[C@@H](O)CN5C(=O)[C@H]([C@@H](C)O)NC4=O)cc3)cc2)cc1` [ANIDULAFUNGIN] ({pTerphenylCO(4''-OnC5H11)}-[Orn(4R-OH,5R-OH)]T[Hyp][hTyr(3S-OH,4S-OH)]T[Pro(3S-OH,4S-Me)]; lactam 1-C) here?
**A.** < 0.03 µg/mL

**Q.** What about the Activity [2] of the same compound?
**A.** 8 µg/mL

**Q.** And the MIC50 [3]?
**A.** < 0.03 µg/mL

**Q.** What about the MIC50 [4] of the same compound?
**A.** < 0.03 µg/mL

**Q.** What about the Activity [5] of the same compound?
**A.** 4 µg/mL

**Q.** And the MIC50 [6]?
**A.** < 0.03 µg/mL

**Q.** What about the MIC50 [7] of the same compound?
**A.** < 0.03 µg/mL

**Q.** And the MFC [8]?
**A.** 2 µg/mL (≈ 1.75 µM)

**Q.** What about the log10cfu [9] of the same compound?
**A.** 2.64

**Q.** And the log10cfu [10]?
**A.** 2.62

**Q.** What about the MIC50 [11] of the same compound?
**A.** < 0.03 µg/mL

**Q.** What about the log10cfu [12] of the same compound?
**A.** 4.21

**Q.** What about the log10cfu [13] of the same compound?
**A.** 5.65

**Q.** What about the MIC50 [14] of the same compound?
**A.** < 0.03 µg/mL

**Q.** What about the log10cfu [15] of the same compound?
**A.** 5.75

**Q.** And the MFC [16]?
**A.** > 16 µg/mL

**Q.** And the MIC50 [17]?
**A.** < 0.03 µg/mL

**Q.** What about the MIC50 [18] of the same compound?
**A.** < 0.03 µg/mL

**Q.** And the log10cfu [19]?
**A.** 5.94

**Q.** And the MFC [20]?
**A.** > 16 µg/mL

**Q.** What about the MFC [21] of the same compound?
**A.** 2 µg/mL (≈ 1.75 µM)

**Q.** What about the MIC50 [22] of the same compound?
**A.** < 0.03 µg/mL

**Q.** What about the Activity [23] of the same compound?
**A.** 4 µg/mL

**Q.** What about the log10cfu [24] of the same compound?
**A.** 2.95

**Q.** And the log10cfu [25]?
**A.** 4.54

**Q.** What about the MIC50 [26] of the same compound?
**A.** 0.06 µg/mL (≈ 0.0526 µM)

**Q.** What about the log10cfu [27] of the same compound?
**A.** 6.33

**Q.** What about the MFC [28] of the same compound?
**A.** > 16 µg/mL

**Q.** What about the MIC50 [29] of the same compound?
**A.** < 0.03 µg/mL

**Q.** What about the log10cfu [30] of the same compound?
**A.** 4.63

**Q.** And the Activity [31]?
**A.** 4 µg/mL

**Q.** What about the MIC50 [32] of the same compound?
**A.** < 0.03 µg/mL

**Q.** And the log10cfu [33]?
**A.** 4.25

**Q.** And the log10cfu [34]?
**A.** 2.96

**Q.** What about the MFC [35] of the same compound?
**A.** > 16 µg/mL

**Q.** What about the MIC50 [36] of the same compound?
**A.** < 0.03 µg/mL
